Screens (PubChem BioAssay)
Sampled rows, rich in hits. Any-hit rate of the full collection: about 3.3%.
PRMT1 FP inh: PRMT1 (human) inhibition, primary screen. Q99873. recombinant PRMT1, activity-based probe fluorescence polarization. inhibition, % at 2.79 µM. 370,000 tested, 1.3% active. AID 652257;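 active = inhibition above about 21% made by adding two undisclosed values, limit read from the data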
TCR CD3 inh: blocks the human TCR-CD3 interaction | TAMRA-labeled TCR probe fluorescence, biochemical | AID 651800 | inhibition, % at 9.4 µM | 360,000 tested, 0.37% active; in the data active = inhibition above about 19%;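 note: recombinant mutant TCR 2C K166C tagged with TAMRA read by polarization; 0% = receptor in buffer alone and 100% = receptor with positive control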
SIAE primary: blocks human sialic acid acetylesterase. SIAE FP-Rh probe binding, fluorescence polarization. inhibition, % at 9.66 µM. 370,000 tested, 0.69% active. AID 1053197;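 active = inhibition above a cutoff: mean of compounds within the control limits plus 3 SD of those, cut at about 17% in these data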;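 note: 0% = plate median of compound wells and 100% = probe without SIAE protein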
mABHD4 FP: ABHD4 (mouse) inhibition, primary FP screen. Q8VD66. purified mABHD4, FP-Rh probe fluorescence polarization. inhibition, % at 8.92 µM. 370,000 tested, 0.54% active. AID 720543;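 active = inhibition exceeding the mean over every tested compound plus 3 SD, cut at about 30% in these data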;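 note: 0% = plate median of compound wells and 100% = S159A mutant with DMSO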
Target sequence (Q8VD66 whole entry, looked up): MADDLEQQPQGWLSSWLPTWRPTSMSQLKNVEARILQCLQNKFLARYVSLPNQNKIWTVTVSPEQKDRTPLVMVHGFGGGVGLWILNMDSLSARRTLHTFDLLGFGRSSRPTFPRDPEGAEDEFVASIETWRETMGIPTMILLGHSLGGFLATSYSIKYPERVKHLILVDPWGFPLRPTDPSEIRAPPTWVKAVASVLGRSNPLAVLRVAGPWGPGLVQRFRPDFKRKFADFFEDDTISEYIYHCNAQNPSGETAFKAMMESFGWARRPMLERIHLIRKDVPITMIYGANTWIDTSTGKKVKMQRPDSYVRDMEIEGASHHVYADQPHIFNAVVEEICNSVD
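Assay system: mABHD4 protein; medium: HEPES pH 7.0, NaCl, Pluronic buffer; dosing: 8.92 µM, single dose; schedule: 45 min + 60 min at 25 °C; signal: FP readout, ex 525 nm / em 598 nm; read-out: normalized percent inhibition of probe labeling; repeats: single replicate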
rCAG RNA binder: binds r(CAG) RNA repeats; inhibition, % at 3 µM; 370,000 tested, 1.3% active; AID 651821; r(CAG) RNA repeat, TO-PRO-1 dye displacement fluorescence;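 active = inhibition above the plate cutoff, the mean of all test compounds on that plate plus 3 SD, cut at about 35% in these data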;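 note: 0% = DMSO alone and 100% = 100 µM mitoxantrone as full dye displacement; higher means more dye released from RNA so lower well fluorescence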
rCAG bind conf: r(CAG) RNA repeat binding, confirmation. inhibition, % at 3 µM. 4,300 tested, 70% active. TO-PRO-1 dye displacement fluorescence. shares compounds with rCAG RNA binder;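 active = inhibition above a per-plate cutoff, the mean inhibition of sample wells plus 3 SD, cut at about 35% in these data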;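 note: loss of TO-PRO-1 fluorescence as compound displaces dye from 1x1 AA loop RNA; 0% = DMSO only wells and 100% = 100 µM mitoxantrone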
DNA CAG counter: counter-screen for rCAG RNA binders: DNA CAG dye complex inhibitors; d(CAG) DNA oligo TO-PRO-1 dye displacement, fluorescence; shares compounds with rCAG RNA binder; AID 652068; 4,300 tested, 94% active; inhibition, % at 3 µM;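 active = inhibition above its plate's cutoff, the mean test-well inhibition plus 3 SD, cut at about 4.8% in these data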;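 note: 0% = DNA dye mix with DMSO and 100% = 100 µM mitoxantrone; hits displace the dye from DNA and so lower well fluorescence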
Starred values were filed as active, the others as inactive; . = no result shown.

SMILES | PRMT1 FP inh | TCR CD3 inh | SIAE primary | mABHD4 FP | rCAG RNA binder | rCAG bind conf | DNA CAG counter
COc1ccccc1CNC(=O)c1sccc1-c1ccccc1 | -2 | 0 | 15 | -5 | 2 | . | .
CCOc1ccc([C@@H]2CC=C(C(=O)O)[C@H](c3ccc(F)cc3)N2S(=O)(=O)c2ccc(C)cc2)cc1 | 1 | -6 | -4 | 5 | 52* | 51* | 15*
O=C(Nc1ccccc1Cc1ccccc1)c1ccccc1NS(=O)(=O)c1ccc(Cl)s1 | 2 | 1 | -22 | -93 | 91* | 91* | 66*
COc1ccc(OC)c(/C=C2\Oc3cc(OCC(=O)N4CC(O)C[C@H]4C(=O)O)ccc3C2=O)c1 (stereo partly specified) | 4 | 7 | -53 | 5 | 42* | 33 | 5.9*
Cc1ccccc1COc1ccc(-c2nn[nH]n2)cc1 | 3 | -3 | -7 | -10 | 11 | . | .
O=C(Nc1ccccc1N1CCOCC1)c1ccccc1NS(=O)(=O)c1ccc(F)c(F)c1 | -1 | -1 | 3 | 13 | 38* | 30 | 7.2*
COc1cc(CN2c3ccccc3C(=O)CS2(=O)=O)cc(OC)c1 | -3 | 1 | -1 | -24 | 47* | 15 | 8.5*
Cc1ccc(-c2c(NC(=O)Nc3ccccc3)nc3ncccn23)cc1 | -8 | . | -9 | 0 | 3 | . | .
CCOC(=O)CC(=O)CSc1nc(-c2cccnc2)cc(C)c1C#N | 5 | 0 | -5 | 7 | 2 | . | .
COc1ccc(S[C@]2(C(=O)N3CCN(c4ncccn4)CC3)CC(=O)N(c3ccccc3)[C@@H]2c2ccc(OC)cc2)cc1 | 0 | . | -10 | -17 | 10 | . | .
COc1ccc(/C=C(/C#N)C(=O)Nc2ccccc2C)cc1C(=O)O | 1 | 1 | 3 | -9 | 6 | . | .
Cc1ccc(-c2nn(-c3ccccc3)cc2/C=N/NS(=O)(=O)c2ccccc2)cc1 | -2 | 4 | -58 | -44 | 37* | 41* | 14*
COc1cccc(NC(=O)Nc2nc3ncccn3c2-c2ccc(F)c(F)c2)c1 | -2 | . | 4 | -4 | 3 | . | .
